Screens deposited in PubChem by Broad Institute.
INS-1E ATP HTS – rescue of cytokine-induced death in INS-1E beta cells | protection from cytokine-induced ATP loss, % at 10 µM | INS-1E cytokine-induced death, ATP luminescence, 48 h; normalised: neutral wells 0, positive control 100 | 20,000 tested, 0.1% active;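 active = mean replicate protection from cytokine-induced ATP loss at least 50% and at least 75% of replicates each reaching 50%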
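Material: INS-1E rat cells; Quantity: 8000 cells/well; Buffer or medium: phenol-red-free RPMI with 5% fetal bovine serum; Probe or stimulus: cytokine cocktail of IFN-γ, TNF-α and IL-1β; Compound dosing: single test concentration per compound, delivered by pin transfer; Incubation: 48 h co-treatment, 10 min post-lysis read; Signal: CellTiter-Glo luminescence.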
A1 apoptosis 2 – blocks A1, raising caspase activity | caspase activation, % (no concentration beside the values) | MEF A1-2A-BIM cells, caspase-Glo luminescence, 3 h; percent of clofoctol response, DMSO zero | 24,000 tested, under 10 active | AID 2465; in the data active = caspase activation above about 5.9%
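Material: A1-2A-BIM-expressing MEF cells. Buffer or medium: RPMI-1640 plus 10% FBS. Incubation: cells settled overnight, compound exposure 3 h at 37 °C, 5% CO2. Signal: Caspase-Glo 3/7 luminescence, 1 h at room temperature.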
T cruzi HTS – intracellular Trypanosoma cruzi inhibition | intracellular Trypanosoma cruzi in host cells, plate reader | activity score (inhibition), % at 5.01 µM | 22,000 tested, 4.9% active | AID 651903; in the data active = activity score above about 55%;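 note: parasites and compound incubated about four days before reading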
A number is an active result; - = inactive; . = not tested or not shown. The full list was thinned out, with hits kept by preference.

SMILES	INS-1E ATP HTS	A1 apoptosis 2	T cruzi HTS
COCCOC(=O)N1C(=O)[C@@]2(c3cc(C#CC4=CCCCC4)ccc31)[C@H](C(=O)N1CCN(c3ncccn3)CC1)[C@H]1C(=O)O[C@H](c3ccccc3)[C@H](c3ccccc3)N1[C@@H]2c1ccccc1OCCO	.	-	.
Cc1ccc(S(=O)(=O)N(C)C[C@@H]2Oc3ccc(NC(=O)Nc4ccc(C(F)(F)F)cc4)cc3CC(=O)N([C@@H](C)CO)C[C@H]2C)cc1	.	-	.
Cc1noc(C)c1S(=O)(=O)Nc1ccc2c(c1)CC(=O)N([C@H](C)CO)C[C@@H](C)[C@H](CN(C)Cc1ccc(Oc3ccccc3)cc1)O2	-	.	69
COc1ccc2[nH]c(=O)[nH]c(=O)c2c1	.	-	.
[N-]=[N+]=NCc1ccccc1C[C@@]1(C(=O)NCC(O)CO)N=C(c2ccc(OCCCO)cc2)O[C@@H]1c1ccccc1 (some centres undefined)	.	5.9	.
C[C@@H]1CN([C@@H](C)CO)C(=O)c2cc(NC(=O)CCCCCC(=O)Nc3ccccc3N)ccc2O[C@@H]1CN(C)Cc1ccc2c(c1)OCO2	-	-	-
O=C1C2(CO)C=C(Br)[C@H](C[C@@H]2c2ccccc2)[C@@]12CO2	.	-	.
C[C@@H]1CN([C@@H](C)CO)C(=O)c2cccc(NC(=O)Nc3ccc(C(F)(F)F)cc3)c2O[C@H]1CN(C)S(=O)(=O)c1ccc(Cl)cc1	-	-	80
O=C(CCCCCC(=O)N/N=C/c1ccc(Br)s1)NO	.	-	.
Cc1ccc(S(=O)(=O)Nc2ccc3c(c2)C(=O)N([C@H](C)CO)C[C@H](C)[C@H](CN(C)Cc2ccc(C(F)(F)F)cc2)OCCCC[C@@H](C)O3)cc1	-	.	66
C[C@H]1CN([C@@H](C)CO)C(=O)c2cccc(NC(=O)c3ccc(-c4nccs4)cc3)c2O[C@H]1CN(C)C(=O)Nc1ccc(C(F)(F)F)cc1	-	.	-
O=C(O)CCCCCC(=O)N/N=C/C1CCCCC1	-	-	-
C[C@H]1CN([C@@H](C)CO)C(=O)c2cccc(NS(=O)(=O)c3ccc(Cl)cc3)c2O[C@@H]1CN(C)Cc1ccc(-c2ccccc2)cc1	-	-	-
CCn1c2ccccc2c2cc(/C=N/NC(=O)CCCCCCC(=O)OC)ccc21	-	.	-
C[C@@H]1CN([C@H](C)CO)C(=O)Cc2cc(NS(=O)(=O)c3ccc(Cl)cc3)ccc2O[C@@H]1CN(C)Cc1ccncc1	-	-	76
C[C@H](CO)N1C[C@H](C)[C@@H](CN(C)Cc2ccc(C(F)(F)F)cc2)Oc2ccc(NC(=O)Nc3ccccc3)cc2CC1=O	.	-	.
C[C@@H]1CN([C@@H](C)CO)C(=O)Cc2cc(NS(=O)(=O)c3ccc(Cl)cc3)ccc2O[C@H]1CN(C)Cc1ccc(Cl)c(Cl)c1	.	-	.
O=C(O)CNS(=O)(=O)c1ccccc1	.	-	.
O=C(N=NC=C1C=CN(O)C=C1)c1ccccn1	-	-	-
COc1cc(/C=N/NC(=O)c2ccccc2O)cc(OC)c1OC	-	-	-
C[C@@H]1CN([C@H](C)CO)C(=O)Cc2cc(NC(=O)Nc3ccc4c(c3)OCO4)ccc2O[C@H]1CN(C)CC1CCCCC1	-	-	64
C=C(C)[C@@H]1CC=C(/C=N/NC(=O)c2ccccc2O)CC1	-	-	-
